In ChEMBL document CHEMBL1150387, “Development and experimental validation of a docking strategy for the generation of kinase-targeted libraries” (J Med Chem, 2008):

Legend:
[1] = molecular target: Cyclin-dependent kinase 1 (Homo sapiens) (UniProt P06493); assay: Inhibition of CDK1 at 10 uM by HTRF assay relative to control
Summary of the method: (§1)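 HTRF kinase assay, one panel of kinases. Inhibitor stock 50 µM in 100% DMSO; tested at 10 µM. ATP and substrate at final levels near Km. Final buffer: 50 mM Hepes/NaOH pH 7.4, 40 µM Na3VO4, 0.005% Tween-20, 1 mM DTT, MnCl2 or MgCl2 at kinase-dependent levels. Started by adding ATP/substrate. Reaction run at room temperature, time varied by kinase. Detection mix in 50 mM Hepes pH 7.4, 0.1% BSA, 150 mM KF, incubated ≥1 h at room temperature. Activity expressed as % of uninhibited control; n=2.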

[2] = molecular target: T1, Inhibitor of nuclear factor kappa-B kinase subunit beta (Homo sapiens) (UniProt O14920); assay: Inhibition of IKK-beta at 10 uM by HTRF assay relative to control; summary of the method: as §1
T1 sequence (whole entry): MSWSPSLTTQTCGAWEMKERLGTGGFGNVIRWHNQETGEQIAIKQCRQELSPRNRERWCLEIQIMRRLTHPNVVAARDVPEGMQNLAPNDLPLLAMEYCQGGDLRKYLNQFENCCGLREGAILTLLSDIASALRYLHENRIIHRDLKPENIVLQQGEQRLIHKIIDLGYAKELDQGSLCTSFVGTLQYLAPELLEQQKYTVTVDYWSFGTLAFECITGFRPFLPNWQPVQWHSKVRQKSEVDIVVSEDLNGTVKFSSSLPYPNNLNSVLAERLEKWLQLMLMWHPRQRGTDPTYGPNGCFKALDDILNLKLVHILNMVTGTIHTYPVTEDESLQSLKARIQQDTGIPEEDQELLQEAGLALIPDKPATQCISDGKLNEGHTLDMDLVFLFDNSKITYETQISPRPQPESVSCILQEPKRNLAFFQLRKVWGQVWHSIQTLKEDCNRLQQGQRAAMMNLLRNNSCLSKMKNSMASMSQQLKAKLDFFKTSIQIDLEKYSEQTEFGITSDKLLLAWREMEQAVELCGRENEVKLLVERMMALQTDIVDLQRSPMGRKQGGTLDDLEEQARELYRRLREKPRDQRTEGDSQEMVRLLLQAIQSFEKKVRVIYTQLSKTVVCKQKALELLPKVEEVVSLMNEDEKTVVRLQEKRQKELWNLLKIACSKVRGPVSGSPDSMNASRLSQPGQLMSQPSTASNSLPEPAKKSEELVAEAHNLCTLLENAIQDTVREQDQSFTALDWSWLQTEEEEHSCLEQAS

[3] = molecular target: 3-phosphoinositide-dependent protein kinase 1 (Homo sapiens) (UniProt O15530); assay: Inhibition of PDK1 at 10 uM by HTRF assay relative to control
3-phosphoinositide-dependent protein kinase 1 (Homo sapiens), sequence (O15530 whole entry, looked up): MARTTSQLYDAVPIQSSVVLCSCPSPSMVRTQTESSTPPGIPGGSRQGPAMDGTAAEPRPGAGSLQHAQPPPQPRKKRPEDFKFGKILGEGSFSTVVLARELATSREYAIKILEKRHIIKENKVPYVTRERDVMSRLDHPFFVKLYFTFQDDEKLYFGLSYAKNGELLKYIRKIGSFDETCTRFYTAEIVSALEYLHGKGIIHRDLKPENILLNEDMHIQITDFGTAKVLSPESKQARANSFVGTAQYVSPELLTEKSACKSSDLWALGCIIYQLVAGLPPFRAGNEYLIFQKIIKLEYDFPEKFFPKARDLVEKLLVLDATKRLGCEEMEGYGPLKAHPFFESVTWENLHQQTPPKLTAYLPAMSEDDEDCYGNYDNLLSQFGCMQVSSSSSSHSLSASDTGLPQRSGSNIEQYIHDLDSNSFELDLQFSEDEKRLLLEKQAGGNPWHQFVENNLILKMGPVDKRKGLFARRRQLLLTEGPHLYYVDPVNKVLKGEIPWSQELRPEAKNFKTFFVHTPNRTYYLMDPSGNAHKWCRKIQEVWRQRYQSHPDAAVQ

[4] = molecular target: MAP kinase-activated protein kinase 2 (Homo sapiens) (UniProt P49137); assay: Inhibition of MAPKAPK2 at 10 uM by HTRF assay relative to control; summary of the method: as §1
MAP kinase-activated protein kinase 2 (Homo sapiens), sequence (P49137 whole entry, looked up): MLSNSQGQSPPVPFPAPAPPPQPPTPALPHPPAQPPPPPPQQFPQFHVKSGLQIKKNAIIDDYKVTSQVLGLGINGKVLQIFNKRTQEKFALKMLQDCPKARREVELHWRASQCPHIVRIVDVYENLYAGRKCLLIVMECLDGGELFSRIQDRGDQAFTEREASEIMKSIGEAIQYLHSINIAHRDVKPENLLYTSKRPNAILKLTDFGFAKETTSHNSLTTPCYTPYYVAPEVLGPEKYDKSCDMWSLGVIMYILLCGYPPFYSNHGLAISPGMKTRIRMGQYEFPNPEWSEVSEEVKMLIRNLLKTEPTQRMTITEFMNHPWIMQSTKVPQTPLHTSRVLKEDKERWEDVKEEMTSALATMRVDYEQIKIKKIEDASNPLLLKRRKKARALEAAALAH

[5] = molecular target: Ribosomal protein S6 kinase alpha-3 (Homo sapiens) (UniProt P51812); assay: Inhibition of RSK2 at 10 uM by HTRF assay relative to control; summary of the method: as §1
Ribosomal protein S6 kinase alpha-3 (Homo sapiens), sequence (P51812 whole entry): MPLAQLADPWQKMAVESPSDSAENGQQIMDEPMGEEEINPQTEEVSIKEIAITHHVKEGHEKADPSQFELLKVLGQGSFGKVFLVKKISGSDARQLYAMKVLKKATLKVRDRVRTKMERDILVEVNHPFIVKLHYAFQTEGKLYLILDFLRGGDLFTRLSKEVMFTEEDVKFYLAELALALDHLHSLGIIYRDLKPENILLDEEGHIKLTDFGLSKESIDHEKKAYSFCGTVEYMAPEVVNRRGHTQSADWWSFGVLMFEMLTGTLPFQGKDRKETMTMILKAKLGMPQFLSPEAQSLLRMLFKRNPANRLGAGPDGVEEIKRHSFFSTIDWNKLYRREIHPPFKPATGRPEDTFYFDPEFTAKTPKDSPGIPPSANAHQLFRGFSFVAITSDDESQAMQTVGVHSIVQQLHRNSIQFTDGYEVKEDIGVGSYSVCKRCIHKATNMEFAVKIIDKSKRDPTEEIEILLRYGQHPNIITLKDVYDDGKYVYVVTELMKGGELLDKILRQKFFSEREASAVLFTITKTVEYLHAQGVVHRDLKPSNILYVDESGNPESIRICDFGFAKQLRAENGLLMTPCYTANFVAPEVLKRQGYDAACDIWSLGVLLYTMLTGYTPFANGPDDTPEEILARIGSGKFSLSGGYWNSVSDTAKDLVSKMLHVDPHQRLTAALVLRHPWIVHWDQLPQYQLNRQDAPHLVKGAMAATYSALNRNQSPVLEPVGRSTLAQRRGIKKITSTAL

[6] = molecular target: Insulin-like growth factor 1 receptor (Homo sapiens) (UniProt P08069); assay: Inhibition of IGF1R at 10 uM by HTRF assay relative to control; summary of the method: as §1
Insulin-like growth factor 1 receptor (Homo sapiens), sequence (P08069 31-736 limits assumed): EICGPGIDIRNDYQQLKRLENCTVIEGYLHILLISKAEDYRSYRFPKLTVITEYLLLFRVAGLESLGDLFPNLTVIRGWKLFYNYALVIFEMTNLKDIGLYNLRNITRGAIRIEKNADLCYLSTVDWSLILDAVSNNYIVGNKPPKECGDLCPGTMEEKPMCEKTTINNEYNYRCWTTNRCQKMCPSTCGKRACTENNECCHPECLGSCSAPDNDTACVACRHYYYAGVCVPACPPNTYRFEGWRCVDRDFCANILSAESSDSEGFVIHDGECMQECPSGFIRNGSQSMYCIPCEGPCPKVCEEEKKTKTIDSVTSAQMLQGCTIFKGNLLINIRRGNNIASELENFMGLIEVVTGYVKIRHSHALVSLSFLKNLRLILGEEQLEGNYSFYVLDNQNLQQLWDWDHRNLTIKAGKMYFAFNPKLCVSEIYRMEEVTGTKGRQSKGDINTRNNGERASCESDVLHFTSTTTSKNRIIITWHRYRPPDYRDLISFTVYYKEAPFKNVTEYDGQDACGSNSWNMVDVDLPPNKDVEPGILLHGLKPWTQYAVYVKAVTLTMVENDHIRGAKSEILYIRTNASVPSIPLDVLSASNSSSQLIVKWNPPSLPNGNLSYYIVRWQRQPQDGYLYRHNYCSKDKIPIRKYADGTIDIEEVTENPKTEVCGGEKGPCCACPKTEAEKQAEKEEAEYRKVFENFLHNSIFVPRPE
Insulin-like growth factor 1 receptor (Homo sapiens), sequence (P08069 741-1367 limits assumed): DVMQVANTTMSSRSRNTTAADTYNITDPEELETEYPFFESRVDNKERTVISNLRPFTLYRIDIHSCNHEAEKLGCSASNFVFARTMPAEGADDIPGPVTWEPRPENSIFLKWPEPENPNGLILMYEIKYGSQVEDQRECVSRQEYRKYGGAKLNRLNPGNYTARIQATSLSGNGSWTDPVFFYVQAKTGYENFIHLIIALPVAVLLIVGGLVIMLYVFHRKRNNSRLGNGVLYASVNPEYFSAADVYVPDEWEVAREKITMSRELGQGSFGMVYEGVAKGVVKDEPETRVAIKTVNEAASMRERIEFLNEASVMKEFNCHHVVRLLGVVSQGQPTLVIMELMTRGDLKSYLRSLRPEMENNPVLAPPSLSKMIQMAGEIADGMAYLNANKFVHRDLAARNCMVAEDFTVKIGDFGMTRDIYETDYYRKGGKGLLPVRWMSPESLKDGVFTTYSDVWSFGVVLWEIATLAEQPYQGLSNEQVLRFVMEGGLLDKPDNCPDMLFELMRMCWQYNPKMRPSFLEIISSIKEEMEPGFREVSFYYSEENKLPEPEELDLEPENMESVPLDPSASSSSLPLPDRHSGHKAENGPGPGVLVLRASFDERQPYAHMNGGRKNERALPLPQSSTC

[7] = molecular target: T2, Tyrosine-protein kinase ZAP-70 (Homo sapiens) (UniProt P43403); assay: Inhibition of ZAP70 at 10 uM by HTRF assay relative to control; summary of the method: as §1
T2 sequence (whole entry): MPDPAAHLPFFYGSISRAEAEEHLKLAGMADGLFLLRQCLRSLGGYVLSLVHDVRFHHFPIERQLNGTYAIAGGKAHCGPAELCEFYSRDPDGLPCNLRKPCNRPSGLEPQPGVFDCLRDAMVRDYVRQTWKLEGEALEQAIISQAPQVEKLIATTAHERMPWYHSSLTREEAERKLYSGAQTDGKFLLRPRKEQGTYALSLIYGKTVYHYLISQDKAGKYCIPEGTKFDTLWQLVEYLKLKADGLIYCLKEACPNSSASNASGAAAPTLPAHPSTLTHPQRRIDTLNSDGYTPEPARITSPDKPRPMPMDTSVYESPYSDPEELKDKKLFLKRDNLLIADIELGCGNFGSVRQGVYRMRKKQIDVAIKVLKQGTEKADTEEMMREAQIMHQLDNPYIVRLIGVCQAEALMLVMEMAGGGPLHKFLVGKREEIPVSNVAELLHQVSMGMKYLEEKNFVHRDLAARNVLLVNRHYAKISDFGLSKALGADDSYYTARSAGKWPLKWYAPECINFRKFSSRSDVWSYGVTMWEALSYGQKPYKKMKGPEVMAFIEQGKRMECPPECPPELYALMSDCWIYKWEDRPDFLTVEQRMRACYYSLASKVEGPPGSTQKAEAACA

[8] = molecular target: Epidermal growth factor receptor (Homo sapiens) (UniProt P00533); assay: Inhibition of EGFR at 10 uM by HTRF assay relative to control; summary of the method: as §1
Epidermal growth factor receptor (Homo sapiens), sequence (P00533 whole entry): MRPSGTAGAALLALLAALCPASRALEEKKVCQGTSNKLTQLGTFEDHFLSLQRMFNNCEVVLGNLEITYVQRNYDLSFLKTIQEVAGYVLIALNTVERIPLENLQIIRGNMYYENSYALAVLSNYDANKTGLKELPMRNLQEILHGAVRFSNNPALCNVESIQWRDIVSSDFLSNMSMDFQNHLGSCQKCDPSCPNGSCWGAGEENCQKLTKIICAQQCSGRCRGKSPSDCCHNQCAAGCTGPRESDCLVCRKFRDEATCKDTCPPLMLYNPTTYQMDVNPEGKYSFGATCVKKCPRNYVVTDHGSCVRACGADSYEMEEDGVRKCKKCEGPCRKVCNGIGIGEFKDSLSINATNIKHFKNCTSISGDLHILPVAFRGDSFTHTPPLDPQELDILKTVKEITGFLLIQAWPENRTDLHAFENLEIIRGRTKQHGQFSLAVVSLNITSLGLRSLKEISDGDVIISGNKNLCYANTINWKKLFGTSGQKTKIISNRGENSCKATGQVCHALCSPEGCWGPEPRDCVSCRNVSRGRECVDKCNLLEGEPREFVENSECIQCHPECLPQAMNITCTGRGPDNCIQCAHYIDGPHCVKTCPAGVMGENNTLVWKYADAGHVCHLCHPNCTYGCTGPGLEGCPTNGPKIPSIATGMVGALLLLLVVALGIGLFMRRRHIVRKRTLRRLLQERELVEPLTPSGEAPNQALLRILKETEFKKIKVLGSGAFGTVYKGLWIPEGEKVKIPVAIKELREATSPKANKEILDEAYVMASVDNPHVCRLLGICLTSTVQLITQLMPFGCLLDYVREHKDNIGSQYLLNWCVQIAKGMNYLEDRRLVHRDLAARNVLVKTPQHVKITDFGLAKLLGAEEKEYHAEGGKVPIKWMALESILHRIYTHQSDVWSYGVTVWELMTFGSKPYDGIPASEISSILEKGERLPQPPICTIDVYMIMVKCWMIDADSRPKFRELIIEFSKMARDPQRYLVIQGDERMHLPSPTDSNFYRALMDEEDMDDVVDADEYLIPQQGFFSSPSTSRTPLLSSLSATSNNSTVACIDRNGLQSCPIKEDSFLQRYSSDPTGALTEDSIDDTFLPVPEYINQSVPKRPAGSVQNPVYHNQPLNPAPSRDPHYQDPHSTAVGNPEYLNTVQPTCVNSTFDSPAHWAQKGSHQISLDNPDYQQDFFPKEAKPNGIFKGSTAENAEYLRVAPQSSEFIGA

[9] = molecular target: T3, Calcium/calmodulin-dependent protein kinase type IV (Homo sapiens) (UniProt Q16566); assay: Inhibition of CaMK4 at 10 uM by HTRF assay relative to control; summary of the method: as §1
T3 sequence (whole entry): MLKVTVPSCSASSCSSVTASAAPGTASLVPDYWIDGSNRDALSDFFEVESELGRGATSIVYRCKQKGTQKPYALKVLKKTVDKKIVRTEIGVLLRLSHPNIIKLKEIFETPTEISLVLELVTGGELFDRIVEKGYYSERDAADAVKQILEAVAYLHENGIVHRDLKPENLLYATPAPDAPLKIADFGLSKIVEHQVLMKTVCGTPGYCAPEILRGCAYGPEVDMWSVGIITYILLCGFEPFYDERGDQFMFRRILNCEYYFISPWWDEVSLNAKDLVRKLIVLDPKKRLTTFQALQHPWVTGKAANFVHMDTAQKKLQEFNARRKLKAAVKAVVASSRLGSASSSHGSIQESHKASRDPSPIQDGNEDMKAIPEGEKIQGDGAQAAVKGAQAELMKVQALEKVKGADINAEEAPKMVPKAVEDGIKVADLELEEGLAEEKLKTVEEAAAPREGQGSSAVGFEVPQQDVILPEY

[10] = molecular target: Mitogen-activated protein kinase 1 (Homo sapiens) (UniProt P28482); assay: Inhibition of ERK2 at 10 uM by HTRF assay relative to control; summary of the method: as §1
Mitogen-activated protein kinase 1 (Homo sapiens), sequence (P28482 whole entry): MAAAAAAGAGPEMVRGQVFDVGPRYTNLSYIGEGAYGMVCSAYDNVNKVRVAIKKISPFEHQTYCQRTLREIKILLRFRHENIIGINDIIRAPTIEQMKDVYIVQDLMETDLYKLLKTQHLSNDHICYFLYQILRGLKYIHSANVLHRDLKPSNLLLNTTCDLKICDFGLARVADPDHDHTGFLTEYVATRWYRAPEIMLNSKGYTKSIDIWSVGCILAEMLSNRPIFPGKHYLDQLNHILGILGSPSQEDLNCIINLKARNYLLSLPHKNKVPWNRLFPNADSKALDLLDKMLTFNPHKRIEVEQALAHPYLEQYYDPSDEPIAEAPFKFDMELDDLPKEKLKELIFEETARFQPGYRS

Cyclin-dependent kinase 1 (Homo sapiens), sequence (P06493 whole entry, looked up): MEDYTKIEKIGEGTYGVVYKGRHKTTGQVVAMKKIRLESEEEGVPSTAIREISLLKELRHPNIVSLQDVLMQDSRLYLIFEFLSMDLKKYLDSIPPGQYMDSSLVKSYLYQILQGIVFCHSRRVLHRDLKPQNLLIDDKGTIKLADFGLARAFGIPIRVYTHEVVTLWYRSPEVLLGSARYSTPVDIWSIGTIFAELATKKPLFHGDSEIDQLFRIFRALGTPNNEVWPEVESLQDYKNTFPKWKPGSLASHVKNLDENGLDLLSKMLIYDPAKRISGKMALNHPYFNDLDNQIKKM

inhibition [1] [%]	inhibition [2] [%]	inhibition [3] [%]	inhibition [4] [%]	inhibition [5] [%]	inhibition [6] [%]	inhibition [7] [%]	inhibition [8] [%]	inhibition [9] [%]	inhibition [10] [%]	Compound
11	45	3	1	9	83	19	43	0	0	O=C(NC[C@@H]1CCCO1)c1cccc(Nc2nccc(Nc3ccc4ncsc4c3)n2)c1
0	4	2	1	0	7	6	2	0	0	Nc1nc(Nc2ccc3ncsc3c2)cc(N2CCC[C@H]2C(=O)N[C@@H](CO)c2ccccc2)n1
0	2	1	2	0	8	2	0	0	0	Cc1cccc(Oc2ccnc(N3CCC[C@H]3C(=O)NCCCn3ccnc3)n2)c1
0	0	0	0	0	0	3	0	0	3	CN(CCc1ccccn1)C(=O)[C@@H]1CCCN1c1nccc(Nc2ccccc2)n1
0	3	1	2	0	0	3	5	0	0	CN(CCCn1ccnc1)C(=O)[C@@H]1CCCN1c1nccc(Nc2ccccc2)n1

More lines, now with the values behind:

Compound	inhibition [1] [%]	inhibition [2] [%]	inhibition [3] [%]	inhibition [4] [%]	inhibition [5] [%]	inhibition [6] [%]	inhibition [7] [%]	inhibition [8] [%]	inhibition [9] [%]	inhibition [10] [%]
O=C(c1nc(SCc2ccc(Cl)cc2)n2ccccc12)N1CCN(c2ncnc3c2CN(Cc2ccccc2)CC3)CC1	0	2	0	1	0	0	3	0	0	3
O=C(c1nc(SCc2ccc(Cl)cc2)n2ccccc12)N1CCN(c2cc(Nc3cccc(Br)c3)ncn2)CC1	8	1	0	2	0	0	1	0	0	1
COc1ccc(NC(=O)Cc2ccc(Nc3cc(N(C)c4cccc(C)c4)ncn3)cc2)cn1	0	0	1	0	0	6	2	62	0	4
COc1cccc(Nc2cc(N3CCC[C@H]3C(=O)NCCN3CCCCC3)nc(N)n2)c1	0	6	0	0	0	1	2	0	0	0
COC[C@@H]1CCCN1C(=O)[C@@H]1CCCN1c1cc(Nc2cccc(OC)c2)nc(N)n1	5	9	0	2	5	5	0	2	0	0
Cc1cc(C(=O)N2CCN(c3ncnc4c3CN(Cc3ccccc3)CC4)CC2)c(C)n1C	0	3	0	0	0	0	0	0	0	2
Nc1nc(N2CCOCC2)cc(N2CCC(C(=O)NCCc3ccc(O)cc3)CC2)n1	0	4	0	0	0	0	2	0	0	11
Cc1cccc(N(C)c2cc(Nc3cccc(C(=O)NCc4ccncc4)c3)ncn2)c1	7	0	0	0	3	0	6	100	0	6
